From PMC2895358 (Journal of Medicinal Chemistry, 2010) come the findings set out here.

Data set [1] concerns the target T1, cruzain (Trypanosoma cruzi, UniProt P25779). The experiment in a line: In vitro activity of compound 11 and representative analogues against cruzain. The format is biochemical.
The target in data set [2] is T1, cruzain. The experiment in a line: Cruzain inhibition assay. As to conditions: for time-dependence of cruzain inhibition over incubation: incubation 0 to 240 min, 1 μM of 8, 10 μM of 11, 10 uM of 4, 100 uM of 5. It is filed as biochemical.
In data set [3] the target is T1, cruzain. The experiment in a line: LC/MS stability of compounds in the presence or absence of cruzain. It is filed as physicochemical. As to conditions: for behaviour as cruzain substrate: LC/MS and time-dependence assay. The essentials: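 Test compound solutions in 2 mM Bis Tris pH 5.8, with or without 100 nM cruzain, analysed by LC/MS at time points from 30 min to 24 h, with elution monitored at 254 nm, to detect degradation and whether cruzain catalyses it. In a separate run, cruzain activity was followed after incubation with test compound (1 or 10 μM) from 0 to 240 min.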

pIC50, pKi: −log10 of the molar value.

T1 sequence (P25779 123-337 limits assumed): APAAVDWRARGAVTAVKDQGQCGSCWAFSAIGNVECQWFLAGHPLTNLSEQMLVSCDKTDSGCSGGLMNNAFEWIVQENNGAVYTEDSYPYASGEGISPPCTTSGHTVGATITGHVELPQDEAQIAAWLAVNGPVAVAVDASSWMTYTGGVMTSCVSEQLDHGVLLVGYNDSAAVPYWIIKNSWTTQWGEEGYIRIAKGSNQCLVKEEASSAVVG

The pIC50 is −log10 of the IC50, conventionally taken in molar units. Read a high pIC50 as a low IC50. Consider `O=C(CNC(=O)c1ccc(Cl)cc1)OC(C(=O)Nc1ccc(Cl)cc1C(F)(F)F)c1ccccc1` (stereo not drawn) [Compound 11], for which, on cruzain [1], the negative-log IC50 (pIC50) is 6.59. Further, the “time-dependence of cruzain inhibition over incubation” value on cruzain [2] is given as “clear time-dependent effect”. Also, the “stability by LC/MS in the absence of cruzain” value at cruzain [3] (2 mM Bis Tris pH 5.8, no cruzain, one day) was “still observed in solution even after one day of incubation”. Also, the “behaviour as cruzain substrate” value on cruzain [3] is recorded as “identified as a cruzain substrate”.

One may read the pKi as −log10 of the Ki, conventionally taken in molar units. Read a high pKi as a small Ki. As to `O=C(CNC(=O)c1ccccc1)OC(C(=O)Nc1cc(C(F)(F)F)ccc1Cl)c1ccccc1` (stereo not drawn) [Compound 8], at cruzain [2], the negative logarithm of the Ki (pKi) is 7.19 and the “time-dependence of cruzain inhibition over incubation” value is reported as “clear time-dependent effect”.

In the case of `CC(C)C(NC(=O)c1ccco1)C(=O)NCC(c1ccco1)N1CCCCC1` (stereo not drawn) [Compound 5], the “behaviour as cruzain substrate” value on cruzain [3] is reported as “did not behave as substrates”.

Molecule `COc1ccc(Cl)cc1NC(=O)COC(=O)C(CC(C)C)N1C(=O)C2CC=CCC2C1=O` (stereo not drawn) [Compound 4] showed a pKi on cruzain [2] of 5.80. The “behaviour as cruzain substrate” value at cruzain [3] is reported as “did not behave as substrates”.
